Screens from PubChem BioAssay.
Most compounds without a hit are left out; they make up all but 1% or so of the library.
PglD DTNB = PglD (C. jejuni) enzyme inhibition | AID 602405 | purified PglD enzyme, DTNB colorimetric CoA detection | 0.098% of 360,000 active | inhibition, % at 12.5 µM; in the data active means inhibition above about 16%, passing the limit was not always enough
ERp5 block = inhibitors of human ERp5 | Q15084 | ERp5 insulin aggregation, absorbance 650 nm, 90 min | inhibition, % at 9.99 µM | 0.05% of 350,000 active;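 active means mean replicate inhibition above about 25%, with every replicate also reaching it, limit read from the data, passing the limit was not always enough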
PDI turbidity = blocks human protein disulfide isomerase activity; P07237; PDI insulin aggregation turbidity, A650, 90 min; inhibition, % at 10 µM; 0.052% of 350,000 active; AID 588391;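 active means mean inhibition across replicates of 30% or more, whatever share of single replicates reach that level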
Target sequence (P07237 whole entry, looked up): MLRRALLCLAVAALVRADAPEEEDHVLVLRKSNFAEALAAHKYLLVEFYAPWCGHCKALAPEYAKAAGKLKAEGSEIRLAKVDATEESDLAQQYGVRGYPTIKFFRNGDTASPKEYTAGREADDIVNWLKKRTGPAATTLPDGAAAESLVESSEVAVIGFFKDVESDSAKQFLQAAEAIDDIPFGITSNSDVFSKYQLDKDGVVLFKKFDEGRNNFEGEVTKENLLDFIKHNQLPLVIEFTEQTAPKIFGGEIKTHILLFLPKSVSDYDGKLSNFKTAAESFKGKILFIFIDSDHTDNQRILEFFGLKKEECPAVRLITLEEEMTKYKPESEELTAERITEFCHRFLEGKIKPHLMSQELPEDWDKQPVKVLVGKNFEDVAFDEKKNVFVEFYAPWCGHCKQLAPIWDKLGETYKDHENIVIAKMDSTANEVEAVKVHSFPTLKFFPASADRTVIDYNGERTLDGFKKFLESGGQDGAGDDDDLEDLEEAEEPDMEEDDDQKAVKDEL
VIM-2 inh = blocks Pseudomonas aeruginosa VIM-2 metallo-beta-lactamase; purified VIM-2, nitrocefin hydrolysis, epi-absorbance fluorescence; inhibition, % at 5.6 µM; 0.89% of 290,000 active; AID 1527;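 active means inhibition above the mean of all tested compounds plus 3 SD, cutoff set per screening run, cut at about 7.5% in these data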;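 further: red hydrolysis product quenches plate fluorescence so inhibitors raise well fluorescence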
IMP-1 inh-1 = inhibitors of Pseudomonas aeruginosa IMP-1 metallo-beta-lactamase. 0.45% of 290,000 active. AID 1556. inhibition, % at 5.6 µM. purified IMP-1, nitrocefin hydrolysis, epi-absorbance fluorescence;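 active means inhibition above the mean plus 3 SD of all compounds in the same screening run, cut at about 4.5% in these data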
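System: purified recombinant IMP-1 beta-lactamase. Medium: Zinc- and detergent-supplemented HEPES buffer, pH 7.1. Compound: one 5.6 µM dose […]. Schedule: 15 min preincubation plus 25 min reaction at 25 °C. Technique: Epi-absorbance fluorescence, 480 nm excitation, 530 nm emission.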
PvdQ inh = P. aeruginosa PvdQ acylase inhibition; 0.063% of 340,000 active; inhibition, % at 10 µM; purified PvdQ acylase, fluorescence plate reader; in the data active means inhibition above about 30%, passing the limit was not always enough
IMP-1 inh-2 = IMP-1 inhibition, counter-screen for VIM-2 inhibitors | shares compounds with VIM-2 inh | purified IMP-1, nitrocefin hydrolysis, epi-absorbance fluorescence | inhibition, % at 5.6 µM | 1,300 tested, under 10 active | AID 1856; call rule not given here
VIM-2 FRET ctr = inhibits VIM-2 in FRET assay to exclude epi-absorbance artifacts; shares compounds with VIM-2 inh; AID 1857; inhibition, % at 5.6 µM; purified VIM-2, CCF2 FRET substrate hydrolysis; 23% of 1,300 active;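 active means inhibition above the mean of all tested compounds plus 3 SD, cut at about 19% in these data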
TEM-1 counter = TEM-1 inhibition, counter-screen for VIM-2 inhibitors | shares compounds with VIM-2 inh | Purified TEM-1, nitrocefin hydrolysis, epi-absorbance fluorescence | inhibition, % at 5.6 µM | 3% of 1,300 active;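 active means inhibition above that campaign's mean inhibition plus 3 SD, cut at about 0.46% in these data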
Target sequence (P62593 whole entry, looked up): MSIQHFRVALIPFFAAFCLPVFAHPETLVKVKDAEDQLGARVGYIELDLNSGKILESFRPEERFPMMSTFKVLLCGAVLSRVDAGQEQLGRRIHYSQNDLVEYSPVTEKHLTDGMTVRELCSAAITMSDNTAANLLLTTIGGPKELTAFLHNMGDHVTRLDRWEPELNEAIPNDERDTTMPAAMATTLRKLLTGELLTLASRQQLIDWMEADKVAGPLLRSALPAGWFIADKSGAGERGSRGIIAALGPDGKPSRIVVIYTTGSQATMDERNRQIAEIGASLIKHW
VIM-2 confirm 2 = confirmation of P. aeruginosa VIM-2 metallo-beta-lactamase inhibitors; shares compounds with VIM-2 inh; purified VIM-2, nitrocefin hydrolysis, epi-absorbance; inhibition, % at 5.6 µM; 96% of 1,300 active; AID 2187;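 active means inhibition of the VIM-2 beta-lactamase enzyme above about 11% from the earlier first-round screen, limit read from the data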
Each line names hits and unclear results; the compound was inactive in the other large screens (follow-up assays come after a bar, where shown).

Cc1cc(OC(C)C(=O)NCC(O)c2ccccc2)c2c(C)c(C)c(=O)oc2c1 (stereo unspecified)	none
Cn1c(N)c(C(=O)COC(=O)c2cc(-c3ccco3)nc3ccccc23)c(=O)n(Cc2ccccc2)c1=O	none (no result: PglD DTNB, ERp5 block, PDI turbidity, PvdQ inh)
Cc1c(OC(C)C(=O)NCC(O)c2ccccc2)ccc2c3c(c(=O)oc12)CCC3 (stereo unspecified)	VIM-2 inh 19 (no result: PglD DTNB) | IMP-1 inh-2 inactive | VIM-2 FRET ctr inactive | TEM-1 counter inactive | VIM-2 confirm 2 24
COc1ccc(/C=C2\CCCc3c2nc2ccccc2c3C(=O)OCC(=O)c2c(N)n(C)c(=O)n(C)c2=O)cc1	VIM-2 inh 14 (no result: PglD DTNB, ERp5 block, PDI turbidity, PvdQ inh) | IMP-1 inh-2 inactive | VIM-2 FRET ctr inactive | TEM-1 counter inactive | VIM-2 confirm 2 inactive
Cc1c(C)c2ccc(O[C@@H]3O[C@H](CO)[C@H](O)[C@H](O)[C@H]3O)c(C)c2oc1=O	none
Cc1nc2ccccc2c2oc(C(=O)NCCCN3CC(C)CC(C)C3)cc12 (stereo unspecified)	VIM-2 inh 15 | IMP-1 inh-2 inactive | VIM-2 FRET ctr inactive | TEM-1 counter inactive | VIM-2 confirm 2 24
C[C@@H]1CN([C@H](C)CO)C(=O)c2cc(-c3ccccc3)cnc2O[C@@H]1CN(C)C(=O)Cc1cccnc1	none (no result: PDI turbidity, VIM-2 inh, IMP-1 inh-1, PvdQ inh)
Cc1c(OCC(=O)NCCCN2CCOCC2)ccc2c1oc(=O)c1ccccc12	VIM-2 inh 26 | IMP-1 inh-2 inactive | VIM-2 FRET ctr inactive | TEM-1 counter inactive | VIM-2 confirm 2 38
CC1CCCN(CCCNC(=O)c2cc3c(Cl)nc4ccccc4c3s2)C1 (stereo unspecified)	VIM-2 inh 19 | IMP-1 inh-2 inactive | VIM-2 FRET ctr inactive | TEM-1 counter inactive | VIM-2 confirm 2 31
O=C(COc1ccccc1Cc1ccccc1)NCCCN1CCOCC1	none
Cc1c(OC(C)C(=O)NCc2ccncc2)ccc2c3c(c(=O)oc12)CCC3 (stereo unspecified)	VIM-2 inh 23 | IMP-1 inh-2 inactive | VIM-2 FRET ctr inactive | TEM-1 counter inactive | VIM-2 confirm 2 36
CC(=O)NC[C@H]1[C@H](c2ccc(C3=CCCCC3)cc2)[C@H](CO)N1C(=O)NC(C)C	none (no result: ERp5 block, PDI turbidity, VIM-2 inh, IMP-1 inh-1, PvdQ inh)
Cc1c(OCC(=O)OC(C)C)ccc2c3c(c(=O)oc12)CCC3	none (no result: ERp5 block)
CCCN1CCN(C(=O)Cn2nc(CC)n3c(cc4sccc43)c2=O)CC1	VIM-2 inh 33 (no result: PDI turbidity) | IMP-1 inh-2 inactive | VIM-2 FRET ctr inactive | TEM-1 counter inactive | VIM-2 confirm 2 39
Cc1c(O[C@@H]2O[C@H](CO)[C@@H](O)[C@H](O)[C@H]2O)ccc2c1oc(=O)c1ccccc12	VIM-2 inh 25 | IMP-1 inh-2 inactive | VIM-2 FRET ctr inactive | TEM-1 counter inactive | VIM-2 confirm 2 35
CCc1nn(CC(=O)NCCCN2CCOCC2)c(=O)c2cc3sccc3n12	none
Cc1c(OC(C)C(=O)NCc2ccccn2)ccc2c3c(c(=O)oc12)CCCC3 (stereo unspecified)	VIM-2 inh 16 | IMP-1 inh-2 inactive | VIM-2 FRET ctr inactive | TEM-1 counter inactive | VIM-2 confirm 2 23
COc1ccc(/C=C/C(=O)OCC(=O)c2c(N)n(C)c(=O)n(C)c2=O)cc1	none (no result: ERp5 block)
Cc1nc2ccccc2c2oc(C(=O)NCCCN3CCCC(C)C3)cc12 (stereo unspecified)	VIM-2 inh 18 | IMP-1 inh-2 inactive | VIM-2 FRET ctr inactive | TEM-1 counter inactive | VIM-2 confirm 2 29
CC1CCCN(CCCNC(=O)c2cc3c(s2)-c2ccccc2OC3)C1 (stereo unspecified)	none
C[C@H](CO)N1C[C@H](C)[C@H](CN(C)Cc2ccc(C(=O)O)cc2)Oc2c(NC(=O)NC3CCCCC3)cccc2C1=O	none (no result: PDI turbidity, VIM-2 inh, IMP-1 inh-1, PvdQ inh)
COc1ccc(-c2cc(C(=O)OCC(=O)c3c(N)n(C)c(=O)n(C)c3=O)c3ccccc3n2)cc1	none (no result: PglD DTNB)
C[C@@H]1CN([C@@H](C)CO)C(=O)c2cc(NC(=O)Nc3ccc(F)cc3)ccc2O[C@@H](C)CCCCO[C@@H]1CN(C)S(=O)(=O)c1cn(C)cn1	none (no result: PDI turbidity, VIM-2 inh, IMP-1 inh-1, PvdQ inh)
Cn1c(N)c(C(=O)COC(=O)c2cc(C3CC3)nc3ccccc23)c(=O)n(C)c1=O	VIM-2 inh 13 | IMP-1 inh-2 inactive | VIM-2 FRET ctr inactive | TEM-1 counter inactive | VIM-2 confirm 2 63
C[C@H]1CN([C@@H](C)CO)C(=O)c2cccc(NC(=O)C3CC3)c2O[C@@H]1CN(C)CC1CC1	none (no result: PDI turbidity, VIM-2 inh, IMP-1 inh-1, PvdQ inh)
CCN1C(=O)/C(=C2\SC(N3CCOCC3)=NC2=O)c2ccccc21	VIM-2 inh 15 | IMP-1 inh-2 inactive | VIM-2 FRET ctr inactive | TEM-1 counter inactive | VIM-2 confirm 2 24
C[C@H]1CCCCO[C@H](CN(C)C(=O)Nc2ccc(F)cc2)[C@@H](C)CN([C@@H](C)CO)C(=O)c2cc(NC(=O)c3ccccc3)ccc2O1	none (no result: PDI turbidity, VIM-2 inh, IMP-1 inh-1, PvdQ inh)
CCCCN1C(=O)/C(=C2\SC(N3CCOCC3)=NC2=O)c2ccccc21	none
CCCN(C)C[C@H]1Oc2ncc(-c3cccnc3)cc2C(=O)N([C@@H](C)CO)C[C@H]1C	none (no result: PDI turbidity, VIM-2 inh, IMP-1 inh-1, PvdQ inh)
Cc1c(OCC(=O)NCc2cccnc2)ccc2c3c(c(=O)oc12)CCC3	VIM-2 inh 27 | IMP-1 inh-2 inactive | VIM-2 FRET ctr inactive | TEM-1 counter inactive | VIM-2 confirm 2 31
Cn1c(N)c(C(=O)COC(=O)c2cc(-c3ccco3)nc3ccccc23)c(=O)n(C)c1=O	VIM-2 inh 14 | IMP-1 inh-2 inactive | VIM-2 FRET ctr inactive | TEM-1 counter inactive | VIM-2 confirm 2 37
CCCCc1cc(=O)oc2c(C)c(OCC(=O)NCCN3CCOCC3)ccc12	none
COCC(=O)Nc1ccc2c(c1)[C@@H]1C[C@@H](CC(=O)O)O[C@H](CO)[C@@H]1O2	none (no result: PglD DTNB, PDI turbidity, VIM-2 inh, IMP-1 inh-1, PvdQ inh)
Cc1c(OCC(=O)NCc2ccncc2)ccc2c3c(c(=O)oc12)CCC3	VIM-2 inh 50 | IMP-1 inh-2 inactive | VIM-2 FRET ctr inactive | TEM-1 counter inactive | VIM-2 confirm 2 57
C[C@@H]1CN([C@H](C)CO)C(=O)c2cccc(NS(=O)(=O)c3ccc(F)cc3)c2O[C@@H]1CN(C)Cc1ccc(C(=O)O)cc1	none (no result: PDI turbidity, VIM-2 inh, IMP-1 inh-1, PvdQ inh)
C[C@@H]1CN([C@H](C)CO)C(=O)Cc2cc(NC(=O)Cn3cnnn3)ccc2O[C@@H]1CN(C)S(=O)(=O)c1cccs1	none (no result: PDI turbidity, VIM-2 inh, IMP-1 inh-1, PvdQ inh)
Cc1c(OCC(=O)NCCCN2CCOCC2)ccc2c3c(c(=O)oc12)CCC3	VIM-2 inh 25 | IMP-1 inh-2 inactive | VIM-2 FRET ctr inactive | TEM-1 counter inactive | VIM-2 confirm 2 37
